# Experimental data published in ChEMBL document CHEMBL1156155, “Synthesis and anticancer activity evaluation of 2(4-alkoxyphenyl)cyclopropyl hydrazides and triazolo phthalazines” (Bioorg Med Chem, 2010).
# Calls of active or inactive are those of the source. No cut-off for these calls is given here.
# What was measured:
# A549 = assay: Growth inhibition of human A549 cells after 72 hrs by MTT assay; type: functional, cell-based; conditions: A549, 72 h
# Outline: (§1)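 MTT colorimetric growth assay. Cells are seeded at 10,000–40,000 cells/mL depending on cell type and allowed to plate for 24 h, then cultured 72 h with or without compound. Formazan from mitochondrial MTT reduction is read spectrophotometrically at 570 nm (reference 630 nm). IC50 is the growth-inhibitory concentration.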
# PC-3 = assay: Growth inhibition of human PC3 cells after 72 hrs by MTT assay; type: functional, cell-based; conditions: PC-3, 72 h; outline: as §1
# [1] = Growth inhibition of human U373 cells after 72 hrs by MTT assay; type: functional, cell-based, U-373MG ATCC; conditions: U373 MG; outline: as §1
# MCF7 = assay: Growth inhibition of human MCF7 cells after 72 hrs by MTT assay; type: functional, cell-based; conditions: MCF7, 72 h; outline: as §1
# [2] = Growth inhibition of human OE21 cells after 72 hrs by MTT assay; type: functional, cell-based; conditions: OE21, 72 h; outline: as §1
# SK-MEL = assay: Growth inhibition of human SK-MEL cells after 72 hrs by MTT assay; type: functional, cell-based; outline: as §1
# U-373MG ATCC [3] = assay: Anticancer activity against human U373 cells assessed as reduction in cell proliferation at 10 uM for 3 days by quantitative video microscopy relative to control; type: functional, cell-based
# Outline: (§2)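 U373 glioblastoma cells filmed by computer-assisted phase-contrast (quantitative videomicroscopy) over three days of culture with or without compound. Cell population growth is judged from morphology: reduced proliferation is taken as cytostatic effect, direct cell killing as cytotoxic effect, and round-shaped cells as cell death. Comparison is against untreated control.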
# U-373MG ATCC [4] = assay: Anticancer activity against human U373 cells assessed as cell death at 10 uM for 3 days by quantitative video microscopy; type: functional, cell-based; outline: as §2
# U-373MG ATCC [5] = assay: Cytostatic activity against human U373 cells assessed as increase in mitosis duration at 10 uM after 3 days by quantitative video microscopy relative to control; type: functional, cell-based
# Outline: (§3)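 Human U373 glioblastoma cultures are recorded by quantitative videomicroscopy with or without compound. In-house software scores mitosis duration (min) and mitosis number, with number normalized to initial cell count at t = 0 h. Values are compared with untreated control.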
# U-373MG ATCC [6] = assay: Anticancer activity against human U373 cells assessed as reduction in cell proliferation at 5 uM for 3 days by quantitative video microscopy relative to control; type: functional, cell-based; outline: as §2
# U-373MG ATCC [7] = assay: Anticancer activity against human U373 cells assessed as cell death at 5 uM for 3 days by quantitative video microscopy; type: functional, cell-based; outline: as §2
# U-373MG ATCC [8] = assay: Cytostatic activity against human U373 cells assessed as decrease in mitosis duration at 5 uM after 3 days by quantitative video microscopy relative to control; type: functional, cell-based; outline: as §3
Structure (SMILES),IC50 (A549) [µM],IC50 (PC-3) [µM],IC50 (MCF7) [µM],IC50 (SK-MEL) [µM],IC50 [1] [µM],IC50 [2] [µM],Activity (U-373MG ATCC [3]),Activity (U-373MG ATCC [4]),Activity (U-373MG ATCC [5]),Activity (U-373MG ATCC [6]),Activity (U-373MG ATCC [7]),Activity (U-373MG ATCC [8])
CC(C)=CCC/C(C)=C/COc1ccc(C2CC2C(=O)NNc2nncc3ccccc23)cc1 (stereo not drawn),36,24,23,25,9,9,Active,inactive,Active,–,–,–
CC(C)=CCOc1ccc(C2CC2C(=O)NNc2nncc3ccccc23)cc1 (stereo not drawn),82,81,69,67,81,38,–,–,–,–,–,–
O=C(NNc1nncc2ccccc12)C1CC1c1ccc(OCC(F)(F)F)cc1 (stereo not drawn),48,67,8,29,25,17,–,–,–,–,–,–
O=C(NNC(=O)C1CC1c1ccc(OCC(F)(F)F)cc1)c1ccncc1 (stereo not drawn),10,44,34,81,19,31,–,–,–,–,–,–
CC(C)=CCOc1ccc(C2CC2C(=O)NNC(=O)c2ccncc2)cc1 (stereo not drawn),> 100,> 100,–,–,> 100,–,–,–,–,–,–,–
CC(C)=CCC/C(C)=C/COc1ccc(C2CC2c2nnc3c4ccccc4cnn23)cc1 (stereo not drawn),45,8,9,72,63,5,–,–,–,–,–,–
COc1ccc(C2CC2c2nnc3c4ccccc4cnn23)cc1 (stereo not drawn),40,29,29,40,28,26,–,–,–,–,–,–
CCOc1ccc(C2CC2c2nnc3c4ccccc4cnn23)cc1 (stereo not drawn),66,> 100,–,–,44,–,–,–,–,–,–,–
CCOc1ccc(C2CC2C(=O)NNC(=O)c2ccncc2)cc1 (stereo not drawn),43,> 100,–,–,63,–,–,–,–,–,–,–
COc1ccc(C2CC2C(=O)NNC(=O)c2ccncc2)cc1 (stereo not drawn),> 100,> 100,–,–,> 100,–,–,–,–,–,–,–
O=C(NNc1nncc2ccccc12)C1CC1c1ccc(OC(F)(F)F)cc1 (stereo not drawn),87,92,54,29,85,42,–,–,–,–,–,–
CC(C)=CCC/C(C)=C/COc1ccc(C2CC2C(=O)NNC(=O)c2ccncc2)cc1 (stereo not drawn),78,> 100,–,–,84,–,–,–,–,–,–,–

# Continued, in another order:
IC50 (A549) [µM],IC50 (PC-3) [µM],IC50 (MCF7) [µM],IC50 (SK-MEL) [µM],Structure (SMILES),IC50 [1] [µM],IC50 [2] [µM],Activity (U-373MG ATCC [3]),Activity (U-373MG ATCC [4]),Activity (U-373MG ATCC [5]),Activity (U-373MG ATCC [6]),Activity (U-373MG ATCC [7]),Activity (U-373MG ATCC [8])
56,22,19,26,CC(C)=CCOc1ccc(C2CC2c2nnc3c4ccccc4cnn23)cc1 (stereo not drawn),4,8,–,–,–,Active,inactive,Active
56,> 100,–,–,O=C(NNC(=O)C1CC1c1ccc(OC(F)(F)F)cc1)c1ccncc1 (stereo not drawn),37,–,–,–,–,–,–,–
> 100,94,–,–,CCOc1ccc(C2CC2C(=O)NNc2nncc3ccccc23)cc1 (stereo not drawn),91,–,–,–,–,–,–,–
96,64,72,68,COc1ccc(C2CC2C(=O)NNc2nncc3ccccc23)cc1 (stereo not drawn),83,48,–,–,–,–,–,–
37,49,37,57,FC(F)(F)Oc1ccc(C2CC2c2nnc3c4ccccc4cnn23)cc1 (stereo not drawn),37,30,–,–,–,–,–,–
64,38,37,29,FC(F)(F)COc1ccc(C2CC2c2nnc3c4ccccc4cnn23)cc1 (stereo not drawn),58,9,–,–,–,–,–,–
